1 molecule from ChEMBL document CHEMBL4334471, “Discovery of 1,8-disubstituted-[1,2,3]triazolo[4,5-c]quinoline derivatives as a new class of Hippo signaling pathway inhibitors” (Bioorg Med Chem Lett, 2019) can be followed below.

For orientation: pIC50 means the negative decadic logarithm of the IC50, by convention in mol/L.

pIC50: −log10 of the molar value.

Assay [1] concerns the target Tyrosine-protein kinase BTK (Homo sapiens) (UniProt Q06187). The experiment in a line: Inhibition of recombinant full length human BTK assessed as residual activity at 10 uM using KVEKIGEGTYGVVYK substrate incubated for 40 mins in presence of [gamma-33ATP] by scintillation counting based radiometry assay relative to control.
In assay [2] the target is Cyclin-Y/Cyclin-dependent kinase 16 (Homo sapiens) (UniProt Q00536+Q8ND76). The assay can be described thus: Inhibition of recombinant full length human CDK16/cyclinY assessed as residual activity at 10 uM using PKSPKARKKL as substrate incubated for 120 mins in presence of [gamma-33ATP] by scintillation counting based radiometry assay relative to control. It is filed as protein-complex assay.

Assay [3] has as its target Cyclin-dependent kinase-like 3 (Homo sapiens) (UniProt Q8IVW4). The assay can be described thus: Inhibition of recombinant full length human CDKL3 assessed as residual activity at 10 uM using RRRFRPASPLRGPPK as substrate incubated for 120 mins in presence of [gamma-33ATP] by scintillation counting based radiometry assay relative to control.
A further assay deals with Fungi. The assay can be described thus: Inhibition of recombinant fungi CK1 (2 to 298 residues) assessed as residual activity at 10 uM using KRRRALS(p)VASLPGL as substrate incubated for 40 mins in presence of [gamma-33ATP] by scintillation counting based radiometry assay relative to control.
In assay [4] the target is Tyrosine-protein kinase CSK (Homo sapiens) (UniProt P41240). The assay can be described thus: Inhibition of recombinant human CSK assessed as residual activity at 10 uM poly(Glu, Tyr) 4:1 as substrate incubated 40 mins in presence of [gamma-33ATP] by scintillation counting based radiometry assay relative to control.
In assay [5] the target is Tyrosine-protein kinase Fes/Fps (Homo sapiens) (UniProt P07332). The experiment in a line: Inhibition of recombinant human FES (2 to end residues) assessed as residual activity at 10 uM using poly(Glu, Tyr) 4:1 as substrate at 40 mins in presence of [gamma-33ATP] by scintillation counting based radiometry assay relative to control.
Tyrosine-protein kinase Fes/Fps (Homo sapiens), sequence (P07332 whole entry, the tested form may be a part): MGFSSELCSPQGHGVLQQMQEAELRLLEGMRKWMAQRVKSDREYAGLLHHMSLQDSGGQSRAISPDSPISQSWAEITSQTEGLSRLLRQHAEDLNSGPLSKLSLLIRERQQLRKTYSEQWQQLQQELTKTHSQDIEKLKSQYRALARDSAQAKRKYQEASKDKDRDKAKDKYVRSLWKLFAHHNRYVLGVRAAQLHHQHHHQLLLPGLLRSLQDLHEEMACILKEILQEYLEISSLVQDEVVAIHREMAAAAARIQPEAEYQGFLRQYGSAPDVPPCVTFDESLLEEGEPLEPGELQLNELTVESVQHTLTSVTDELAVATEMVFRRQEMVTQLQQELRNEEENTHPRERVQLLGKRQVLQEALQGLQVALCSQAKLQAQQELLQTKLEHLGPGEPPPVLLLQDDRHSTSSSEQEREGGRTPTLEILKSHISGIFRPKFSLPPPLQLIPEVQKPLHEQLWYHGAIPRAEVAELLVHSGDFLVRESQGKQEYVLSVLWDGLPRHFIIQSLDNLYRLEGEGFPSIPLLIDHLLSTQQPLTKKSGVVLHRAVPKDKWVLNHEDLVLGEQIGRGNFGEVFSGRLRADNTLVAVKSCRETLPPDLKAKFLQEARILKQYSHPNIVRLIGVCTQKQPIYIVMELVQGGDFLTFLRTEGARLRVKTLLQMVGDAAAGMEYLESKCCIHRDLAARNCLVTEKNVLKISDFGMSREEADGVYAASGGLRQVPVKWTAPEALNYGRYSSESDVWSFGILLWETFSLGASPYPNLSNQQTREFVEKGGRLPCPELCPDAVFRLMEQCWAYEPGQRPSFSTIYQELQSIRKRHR
Assay [6] deals with Mitogen-activated protein kinase kinase kinase kinase 1 (Homo sapiens) (UniProt Q92918). The assay can be described thus: Inhibition of human HPK1 (1 to 346 residues) assessed as residual activity at 10 uM using myelin basic protein as substrate after 40 mins by [gamma-33ATP] radiometric assay relative to control.
In assay [7] the target is Mitogen-activated protein kinase 8 (Homo sapiens) (UniProt P45983). The assay can be described thus: Inhibition of human JNK1alpha1 assessed as residual activity at 10 uM using ATF2 as substrate after 40 mins by [gamma-33ATP] radiometric assay relative to control.
Mitogen-activated protein kinase 8 (Homo sapiens), sequence (P45983 whole entry): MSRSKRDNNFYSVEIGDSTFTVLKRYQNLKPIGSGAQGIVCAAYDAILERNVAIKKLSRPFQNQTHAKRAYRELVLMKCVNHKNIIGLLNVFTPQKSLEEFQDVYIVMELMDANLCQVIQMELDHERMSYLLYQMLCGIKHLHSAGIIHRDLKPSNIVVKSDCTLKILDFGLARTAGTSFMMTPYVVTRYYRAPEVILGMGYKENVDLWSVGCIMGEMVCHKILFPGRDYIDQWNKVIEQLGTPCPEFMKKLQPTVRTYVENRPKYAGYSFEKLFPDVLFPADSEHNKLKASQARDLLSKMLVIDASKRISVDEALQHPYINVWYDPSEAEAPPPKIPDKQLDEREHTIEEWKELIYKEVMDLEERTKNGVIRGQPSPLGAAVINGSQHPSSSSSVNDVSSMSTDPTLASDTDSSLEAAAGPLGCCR
For assay [8], the target named is Tyrosine-protein kinase Lck (Homo sapiens) (UniProt P06239). The experiment in a line: Inhibition of recombinant full length human LCK assessed as residual activity at 10 uM using KVEKIGEGTYGVV as substrate after 40 mins in presence of [gamma-33ATP] by scintillation counting based radiometry assay relative to control.
Tyrosine-protein kinase Lck (Homo sapiens), sequence (P06239 2-509 limits assumed): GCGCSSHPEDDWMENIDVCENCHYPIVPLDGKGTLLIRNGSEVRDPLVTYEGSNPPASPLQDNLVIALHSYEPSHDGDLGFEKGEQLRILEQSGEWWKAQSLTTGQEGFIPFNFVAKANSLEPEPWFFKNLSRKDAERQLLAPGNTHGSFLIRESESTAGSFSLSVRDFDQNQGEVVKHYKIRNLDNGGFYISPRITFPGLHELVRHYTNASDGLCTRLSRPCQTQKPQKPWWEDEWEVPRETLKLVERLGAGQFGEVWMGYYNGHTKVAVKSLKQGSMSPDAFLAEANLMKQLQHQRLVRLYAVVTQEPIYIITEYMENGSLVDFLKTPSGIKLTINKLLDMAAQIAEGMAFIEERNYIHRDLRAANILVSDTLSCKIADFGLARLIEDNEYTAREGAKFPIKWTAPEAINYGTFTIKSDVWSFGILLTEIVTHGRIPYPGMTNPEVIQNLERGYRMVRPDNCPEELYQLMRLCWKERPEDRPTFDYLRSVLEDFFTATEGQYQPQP
The target in assay [9] is Serine/threonine-protein kinase 10 (Homo sapiens) (UniProt O94804). The assay can be described thus: Inhibition of recombinant human LOK (1 to 348 residues) assessed as residual activity at 10 uM using RLGRDKYKTLRQI as substrate after 40 mins in presence of [gamma-33ATP] by scintillation counting based radiometry assay relative to control.
Serine/threonine-protein kinase 10 (Homo sapiens), sequence (O94804 whole entry, looked up, the tested form may be a part): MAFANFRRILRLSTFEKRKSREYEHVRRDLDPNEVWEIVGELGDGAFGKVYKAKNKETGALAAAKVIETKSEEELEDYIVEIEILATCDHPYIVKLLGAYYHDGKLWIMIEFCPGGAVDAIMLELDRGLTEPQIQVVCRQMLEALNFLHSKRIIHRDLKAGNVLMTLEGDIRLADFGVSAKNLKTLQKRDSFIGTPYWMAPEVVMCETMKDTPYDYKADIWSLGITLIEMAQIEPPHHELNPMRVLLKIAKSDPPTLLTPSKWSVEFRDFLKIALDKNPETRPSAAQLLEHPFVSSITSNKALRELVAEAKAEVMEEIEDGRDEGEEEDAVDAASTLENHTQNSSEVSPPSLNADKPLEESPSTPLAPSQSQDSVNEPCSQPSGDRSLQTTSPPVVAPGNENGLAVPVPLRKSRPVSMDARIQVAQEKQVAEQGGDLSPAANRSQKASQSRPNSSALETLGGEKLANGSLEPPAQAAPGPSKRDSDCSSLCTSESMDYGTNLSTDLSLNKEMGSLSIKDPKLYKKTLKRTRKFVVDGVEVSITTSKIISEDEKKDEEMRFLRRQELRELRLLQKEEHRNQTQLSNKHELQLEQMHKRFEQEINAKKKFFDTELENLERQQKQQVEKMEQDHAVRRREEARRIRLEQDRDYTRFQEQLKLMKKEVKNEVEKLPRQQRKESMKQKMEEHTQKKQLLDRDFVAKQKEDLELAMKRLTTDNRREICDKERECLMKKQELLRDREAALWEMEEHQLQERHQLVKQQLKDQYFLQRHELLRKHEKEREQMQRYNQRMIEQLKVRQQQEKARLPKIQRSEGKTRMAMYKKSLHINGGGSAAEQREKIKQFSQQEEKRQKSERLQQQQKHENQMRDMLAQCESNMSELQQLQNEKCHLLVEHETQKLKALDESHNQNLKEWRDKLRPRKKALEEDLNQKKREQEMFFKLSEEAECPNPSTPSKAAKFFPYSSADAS
For a further assay, the species on record is Homo sapiens. The assay can be described thus: Inhibition of recombinant human MARK1 T20S mutant (2 to end residues) assessed as residual activity at 10 uM using KKKVSRSGLYRSPSMPENLNRPR as substrate incubated for 40 mins in presence of [gamma-33ATP by scintillation counting based radiometry assay relative to control.
Assay [10] deals with Ribosomal protein S6 kinase alpha-5 (Homo sapiens) (UniProt O75582). The assay can be described thus: Inhibition of recombinant human MSK1 (2 to end residues) assessed as residual activity at 10 uM using GRPRTSSFAEGKK as substrate incubated for 40 mins in presence of [gamma-33ATP by scintillation counting based radiometry assay relative to control.
Assay [11] deals with Serine/threonine-protein kinase NLK (Homo sapiens) (UniProt Q9UBE8). The assay can be described thus: Inhibition of recombinant human NLK (121 to end residues) assessed as residual activity at 10 uM using protein as substrate measured after 40 mins in presence of [gamma33P]ATP by scintillation counting based radiometry assay relative to control.
Assay [12] has as its target Serine/threonine-protein kinase MARK2 (Homo sapiens) (UniProt Q7KZI7). The experiment in a line: Inhibition of recombinant full-length human PAR1Balpha assessed as residual activity at 10 uM using KKKVSRSGLYRSPSMPENLNRPR as substrate measured after 40 mins in presence of [gamma33P]ATP by scintillation counting based radiometry assay relative to control.
Assay [13] has as its target Platelet-derived growth factor receptor beta (Homo sapiens) (UniProt P09619). The assay can be described thus: Inhibition of human PDGFRbeta (557 to end residues) assessed as residual activity at 10 uM using poly(Glu, Tyr) 4:1 as substrate measured after 40 mins in presence of [gamma33P]ATP by scintillation counting based radiometry assay relative to control.
Assay [14] has as its target Serine/threonine-protein kinase PLK1 (Homo sapiens) (UniProt P53350). The experiment in a line: Inhibition of recombinant full-length human Plk1 assessed as residual activity at 10 uM using casein as substrate incubated for 40 mins in presence of [gamma33P]ATP by scintillation counting based radiometry assay relative to control.
In assay [15] the test system is Serine/threonine-protein kinase Sgk1 (Homo sapiens), O00141 [S422D]. The assay can be described thus: Inhibition of recombinant human SGK S422D mutant (60 to end residues) assessed as residual activity at 10 uM using GRPRTSSFAEGKK as substrate incubated for 40 mins in presence of [gamma33P]ATP by scintillation counting based radiometry assay relative to control.
Serine/threonine-protein kinase Sgk1 (Homo sapiens), O00141 [S422D], sequence (O00141 whole entry S422D): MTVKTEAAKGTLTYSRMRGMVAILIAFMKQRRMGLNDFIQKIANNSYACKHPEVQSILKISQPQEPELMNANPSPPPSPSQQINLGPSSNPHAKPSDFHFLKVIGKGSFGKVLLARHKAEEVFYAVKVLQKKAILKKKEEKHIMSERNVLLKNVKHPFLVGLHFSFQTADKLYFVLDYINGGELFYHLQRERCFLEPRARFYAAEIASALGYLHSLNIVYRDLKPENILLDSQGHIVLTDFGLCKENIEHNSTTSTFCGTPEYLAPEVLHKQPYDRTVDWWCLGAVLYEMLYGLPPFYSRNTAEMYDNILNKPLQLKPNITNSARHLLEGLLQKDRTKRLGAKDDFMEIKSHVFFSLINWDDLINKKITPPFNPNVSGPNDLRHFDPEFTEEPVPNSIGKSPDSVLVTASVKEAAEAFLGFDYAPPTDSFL

The target in assay [16] is Serine/threonine-protein kinase 32C (Homo sapiens) (UniProt Q86UX6). The experiment in a line: Inhibition of recombinant human full length STK32C assessed as residual activity at 10 uM using casein as substrate incubated for 40 mins in presence of [gamma33P]ATP by scintillation counting based radiometry assay relative to control.
For assay [17], the target named is Serine/threonine-protein kinase VRK2 (Homo sapiens) (UniProt Q86Y07). The experiment in a line: Inhibition of recombinant human VRK2 (1 to 336 residues) assessed as residual activity at 10 uM using casein as substrate incubated for 40 mins in presence of [gamma33P]ATP by scintillation counting based radiometry assay relative to control.
The target in assay [18] is Death-associated protein kinase 3 (Homo sapiens) (UniProt O43293). The experiment in a line: Inhibition of recombinant human ZIPK (1 to 290 residues) assessed as residual activity at 10 uM using KKLNRTLSFAEPG substrate incubated for 40 mins in presence of [gamma33P]ATP by scintillation counting based radiometry assay relative to control.
Death-associated protein kinase 3 (Homo sapiens), sequence (O43293 whole entry, looked up, the tested form may be a part): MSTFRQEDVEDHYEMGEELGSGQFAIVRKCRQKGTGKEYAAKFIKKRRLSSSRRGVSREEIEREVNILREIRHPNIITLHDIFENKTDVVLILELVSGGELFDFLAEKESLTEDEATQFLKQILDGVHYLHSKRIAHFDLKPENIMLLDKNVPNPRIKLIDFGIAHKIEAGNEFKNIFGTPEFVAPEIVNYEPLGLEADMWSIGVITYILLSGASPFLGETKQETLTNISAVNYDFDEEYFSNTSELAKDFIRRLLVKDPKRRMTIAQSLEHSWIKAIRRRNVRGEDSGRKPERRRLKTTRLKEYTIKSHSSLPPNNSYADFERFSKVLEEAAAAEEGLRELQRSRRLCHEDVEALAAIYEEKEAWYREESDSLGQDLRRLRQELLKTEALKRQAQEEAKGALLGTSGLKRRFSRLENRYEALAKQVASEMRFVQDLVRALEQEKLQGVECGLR
Assay [19] has as its target Serine/threonine-protein kinase 4 (Homo sapiens, UniProt Q13043). The experiment in a line: Inhibition of recombinant full-length human MST1 assessed as residual activity using KKSRGDYMTMQIG as substrate measured after 40 mins in presence of [gamma33P]ATP by scintillation counting based radiometry assay. The method, boiled down: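 Outsourced kinase profiling of MST1 by a commercial service (Eurofins); activity reported as mean ± SEM of 2 replicates.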

Platelet-derived growth factor receptor beta (Homo sapiens), sequence (P09619 whole entry): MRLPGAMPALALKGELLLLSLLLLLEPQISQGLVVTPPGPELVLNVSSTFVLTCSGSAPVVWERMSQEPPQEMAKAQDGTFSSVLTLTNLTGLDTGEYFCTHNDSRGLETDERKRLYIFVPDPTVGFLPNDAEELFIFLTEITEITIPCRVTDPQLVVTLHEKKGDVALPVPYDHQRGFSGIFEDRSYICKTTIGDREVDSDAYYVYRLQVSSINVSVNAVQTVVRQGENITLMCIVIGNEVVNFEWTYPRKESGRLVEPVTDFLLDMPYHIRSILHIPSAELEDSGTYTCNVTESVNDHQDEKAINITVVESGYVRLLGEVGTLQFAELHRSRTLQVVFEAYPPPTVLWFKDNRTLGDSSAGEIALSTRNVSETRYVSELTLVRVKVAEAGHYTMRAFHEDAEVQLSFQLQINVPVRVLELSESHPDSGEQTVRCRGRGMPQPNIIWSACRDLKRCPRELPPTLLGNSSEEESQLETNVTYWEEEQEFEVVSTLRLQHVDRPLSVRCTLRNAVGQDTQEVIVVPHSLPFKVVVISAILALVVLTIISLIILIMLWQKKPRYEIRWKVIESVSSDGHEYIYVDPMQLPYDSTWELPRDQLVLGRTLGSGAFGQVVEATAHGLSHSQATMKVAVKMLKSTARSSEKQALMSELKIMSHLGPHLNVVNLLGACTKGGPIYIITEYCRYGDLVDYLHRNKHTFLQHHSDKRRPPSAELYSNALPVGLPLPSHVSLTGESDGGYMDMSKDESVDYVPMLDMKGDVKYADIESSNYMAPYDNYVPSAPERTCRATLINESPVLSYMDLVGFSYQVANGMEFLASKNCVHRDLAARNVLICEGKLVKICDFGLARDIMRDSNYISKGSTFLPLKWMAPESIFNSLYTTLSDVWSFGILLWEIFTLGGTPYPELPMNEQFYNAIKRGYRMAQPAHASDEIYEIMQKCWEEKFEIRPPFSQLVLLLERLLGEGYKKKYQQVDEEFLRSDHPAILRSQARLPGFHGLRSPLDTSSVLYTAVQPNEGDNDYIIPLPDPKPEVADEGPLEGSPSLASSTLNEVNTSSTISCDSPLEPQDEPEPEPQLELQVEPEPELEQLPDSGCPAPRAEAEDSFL

On to `C[C@@H](c1ccccc1)n1nnc2cnc3ccc(-c4cnc5[nH]ccc5c4)cc3c21`, for which the Activity in [1] was found to be 17%; in [2], 106%; in assay [3] it was 104%; with Fungi, 37%; in [4] it was 74%; in assay [5], 41%. For the same molecule, the Activity in [6] was 84%; in [7], 105%; in assay [8] it was 6%; in assay [9] it was 54%; in the assay listed under Homo sapiens, 76%; in assay [10], 55%. In addition, the Activity in [11] came to 43%; in assay [12], 85%; in assay [13], 79%; in [14], 105%; in assay [15] it was 52%; in assay [16] it was 91%. Besides, the Activity in assay [17] is 80%; in assay [18] it was 69%. In assay [19], the pIC50 is under 5.00.
